# From PubChem BioAssay
# Rows were chosen to be rich in hits. Some 5.8% of all compounds tested hit in one or more screens of this group.
# T cruzi growth-1: inhibitors of T. cruzi proliferation. AID 624255. inhibition, % at 8.34 µM. T. cruzi beta-gal in NIH3T3, GalScreen luminescence, 90 h. 5.9% of 77,000 active;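 active = mean inhibition above about 93%, with at least 55% of replicates each passing it, limit read from the data, passing the limit was not always enough; inconclusive = only one of those two conditions holds; inactive = neither condition holds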
# Pf Dd2 inh: blocks growth of Plasmodium falciparum Dd2 parasites. P. falciparum Dd2 growth, SYBR Green, 72 h; active compounds read low. activity change, % at 10 µM. 2.3% of 94,000 active. AID 1159554; in the data active = activity change below about -80%; inconclusive = no clear call, values can overlap the other calls
# GASC1 inh: KDM4C (human) demethylase inhibition; Q9H3R0; GST-KDM4C 2-372, H3K9me3 peptide, LANCE TR-FRET; inhibition, % at 12.5 µM; 0.15% of 96,000 active; AID 720574;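 active = mean replicate inhibition above about 25%, with at least 55% of replicates also reaching it, limit read from the data, passing the limit was not always enough; inconclusive = only one of those two conditions met; inactive = neither condition met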
# Target sequence (Q9H3R0 2-372 limits assumed): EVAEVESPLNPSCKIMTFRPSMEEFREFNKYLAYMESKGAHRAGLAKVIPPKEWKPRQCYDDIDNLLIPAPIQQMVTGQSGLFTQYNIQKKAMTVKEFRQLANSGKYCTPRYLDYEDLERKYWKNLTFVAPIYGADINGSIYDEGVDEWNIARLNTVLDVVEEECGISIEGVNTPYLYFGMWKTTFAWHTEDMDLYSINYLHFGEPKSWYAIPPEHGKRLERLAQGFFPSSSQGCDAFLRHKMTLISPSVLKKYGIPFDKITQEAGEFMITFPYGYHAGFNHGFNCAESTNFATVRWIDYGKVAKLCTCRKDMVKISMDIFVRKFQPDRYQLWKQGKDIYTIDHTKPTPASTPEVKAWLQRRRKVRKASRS
#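 Material: GST-tagged GASC-1 (JMJD2C) catalytic fragment, aa 2-372 / Quantity: enzyme final amount 10 nM / Medium: HEPES buffer, pH 7.5, plus ascorbate / Doses: one test concentration per compound / Incubation: 30 min reaction, 60 min detection, RT / Measured by: LANCE TR-FRET / Read-out: inhibition from TR-FRET ratio decrease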
# IDH1 R132H inh: IDH1 R132H (human) inhibition; inhibition, % at 10 µM; 0.18% of 70,000 active; O75874; IDH1 R132H reductase, diaphorase/resazurin fluorescence, 60 min; AID 624101; in the data active = inhibition above about 34%; inconclusive = no clear call, values can overlap the other calls; inactive = below about 11%
# T cruzi growth-2: inhibitors of T. cruzi proliferation. shares compounds with T cruzi growth-1. T. cruzi beta-gal in NIH3T3, GalScreen luminescence, 90 h. inhibition, % at 8.35 µM. 72% of 5,600 active;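 active = mean replicate inhibition above about 95% and at least 55% of replicates individually reaching it, limit read from the data; inconclusive = only one of the two criteria is met; inactive = neither criterion is met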
# T cruzi growth-3: Trypanosoma cruzi proliferation inhibition; shares compounds with T cruzi growth-1; T. cruzi beta-gal in NIH3T3, GalScreen luminescence, 90 h; 21% of 5,600 active; AID 651740; inhibition, % at 2.09 µM;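 active = mean inhibition above about 95%, with at least 55% of replicates also reaching it, limit read from the data; inconclusive = meets just one of the two conditions; inactive = meets neither condition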
# 3T3 cytotox: cytotoxicity in mouse NIH/3T3 fibroblasts | shares compounds with T cruzi growth-1 | NIH/3T3 viability, CellTiter-Glo ATP luminescence, 90 h | cytotoxicity (signal decrease), % at 8.35 µM | 14% of 5,600 active | AID 651742;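 active = mean signal decrease across replicates above about 35% based on untreated-well scatter, with enough replicates individually passing, limit read from the data; inconclusive = no rule stated though some were filed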
# 3T3 cytotox 2: cytotoxicity in mouse NIH/3T3 fibroblasts; shares compounds with T cruzi growth-1; NIH/3T3 viability, CellTiter-Glo ATP luminescence, 90 h; inhibition, % at 24.9 µM; 56% of 5,600 active; AID 651744;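 active = mean loss of cell viability signal at or above a set limit, and enough replicates individually reaching it; inconclusive = meets only the mean limit or only the replicate share; inactive = meets neither condition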
# Numbers stand for hits; n = inactive; u = inconclusive; x = no result shown.
SMILES,T cruzi growth-1,Pf Dd2 inh,GASC1 inh,IDH1 R132H inh,T cruzi growth-2,T cruzi growth-3,3T3 cytotox,3T3 cytotox 2
O=C(c1cccc(F)c1)N1CC[C@H]2[C@H](CO)Nc3ccc(C#Cc4ccccc4)cc3[C@H]21,x,n,n,x,x,x,x,x
COc1ccc(S(=O)(=O)Nc2cccc3c2O[C@@H](CN(C)Cc2ccc(C(=O)Nc4ccccc4N)cc2)[C@@H](C)CN([C@@H](C)CO)C3=O)cc1,u,n,n,x,n,n,n,37
Cc1ccc(S(=O)(=O)N(C)C[C@H]2OCCCC[C@H](C)Oc3ccc(NS(=O)(=O)c4ccc(Cl)cc4)cc3C(=O)N([C@H](C)CO)C[C@@H]2C)cc1,96.6,n,n,x,100.2,118.9,n,n
COc1cccc(CN2CCCCN3[C@H](CO)[C@@H](c4ccc(C#Cc5cccnc5)cc4)[C@@H]3C2)c1,116,n,n,x,104,n,n,104
C[C@@H]1CCCCO[C@@H](CN(C)C(=O)Nc2cccc3ccccc23)[C@H](C)CN([C@@H](C)CO)C(=O)c2cc(NC(=O)c3ccncc3)ccc2O1,n,n,n,n,x,x,x,x
O=C(C[C@H]1CC[C@H]2[C@@H](COC[C@@H](O)CN2S(=O)(=O)c2ccc(Cl)cc2)O1)N[C@@H]1CCN(Cc2ccccc2)C1,96.1,n,n,x,u,n,n,n
Cc1noc(C)c1S(=O)(=O)Nc1ccc2c(c1)C(=O)N([C@@H](C)CO)C[C@H](C)[C@@H](CN(C)C)O2,n,n,n,n,x,x,x,x
O=C(c1ccccc1)N1CC[C@@H]2[C@H]1c1cc(-c3ccccc3F)ccc1N[C@@H]2CO,110,n,n,x,100,n,n,30
O=C(c1cccc(F)c1)N1CC[C@@H]2[C@H]1c1cc(C#Cc3ccc(F)cc3)ccc1N[C@@H]2CO,114.3,n,n,x,107.7,n,n,79.1
C[C@@H]1CN([C@@H](C)CO)C(=O)c2cc(NC(=O)Nc3ccc4c(c3)OCO4)ccc2O[C@@H](C)CCCCO[C@H]1CN(C)C,100,n,n,n,112,n,n,n
O=C(C[C@H]1C=C[C@H](NC(=O)Nc2ccccc2F)[C@H](CO)O1)NCc1ccc(F)cc1,n,n,n,n,x,x,x,x
C[C@@H]1CN([C@@H](C)CO)C(=O)c2cccc(NC(=O)Nc3ccc(F)cc3)c2O[C@H]1CN(C)Cc1ccc2c(c1)OCO2,n,n,n,x,x,x,x,x
O=C(NCC[C@@H]1CC[C@@H](NC(=O)Nc2cc(F)ccc2F)[C@H](CO)O1)Nc1ccc(F)cc1,x,x,n,n,x,x,x,x
Cc1ccccc1-c1ccc2c(c1)O[C@H](CN(C)Cc1ccncc1)[C@@H](C)CN([C@@H](C)CO)S2(=O)=O,97,u,n,45,99,99,41,105
C[C@H](O)C#Cc1cnc2c(c1)C(=O)N([C@@H](C)CO)C[C@@H](C)[C@H](CN(C)Cc1cccc(C(=O)O)c1)O2,n,n,n,n,x,x,x,x
Cc1ccc(S(=O)(=O)Nc2ccc3c(c2)C(=O)N([C@H](C)CO)C[C@@H](C)[C@@H](CN(C)Cc2ccc(Cl)c(Cl)c2)O3)cc1,u,n,n,n,95,n,65,105
CO[C@H]1CN(C)C(=O)c2cc(NC(=O)Nc3cccc(F)c3)ccc2OC[C@@H](C)N(C(=O)Nc2c(C)noc2C)C[C@H]1C,n,n,n,n,x,x,x,x
OC[C@@H]1[C@H](c2ccc(Br)cc2)[C@@H]2CN(Cc3cncnc3)CCCCN12,96,n,n,x,n,n,n,n
CO[C@H]1CN(C)C(=O)c2cc(NS(=O)(=O)c3cccc(F)c3)ccc2OC[C@H](C)N(Cc2cc(F)ccc2F)C[C@@H]1C,111.8,n,n,n,104.7,n,n,n
CC(C)c1ccc2c(c1)CCC1[C@](C)(C(=O)O)CCC[C@]21C (some centres not stated),x,x,x,n,x,x,x,x
COc1ccc(S(=O)(=O)N(C)C[C@H]2OCCCC[C@H](C)Oc3ccc(NC(=O)Nc4ccccc4)cc3C(=O)N([C@H](C)CO)C[C@@H]2C)cc1,n,n,n,n,x,x,x,x
C[C@H]1CCCCO[C@@H](CN(C)C(=O)Nc2ccc(F)cc2)[C@@H](C)CN([C@@H](C)CO)C(=O)c2cc(NS(=O)(=O)c3cccs3)ccc2O1,n,n,n,n,x,x,x,x
